Results on 9 compounds are retold here after PMC4791037 (Environmental science & technology, 2015).

For data set [1], the system named is Chinese hamster ovary (CHO) cell line AS52, clone 11-4-8. The data set can be described thus: CHO cell chronic cytotoxicity assay. In kind it is cell-based. Particulars: mean bootstrap value, calculated as (LC50)^−1(10^3); CHO cells, 72 h.
Data set [2] deals with genomic DNA damage in Chinese hamster ovary (CHO) cell line AS52, clone 11-4-8. The data set can be described thus: Single cell gel electrophoresis. In kind it is cell-based. Particulars: CHO cells, 4 h; for GTI (±SE), genotoxicity index: mean bootstrap value, calculated as (50%TDNA)^−1(10^3). The procedure, abridged: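 CHO AS52 clone 11-4-8 cells (Ham's F12, 5% FBS, 37 °C, 5% CO2) exposed to test compound, then run in microplate comet assay. %Tail DNA scored only over concentrations with viability >70%. Microgel means were averaged per concentration and tested by one-way ANOVA with Holm-Sidak versus control (P ≤ 0.05). 50% Tail DNA concentration came from regression. Bootstrap replicates gave GTI values (1/M).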

Data set [3] is described as follows: CHO cell chronic cytotoxicity assay. In kind it is cell-based, Chinese hamster. Particulars: Chinese hamster, CHO cells, line AS52, clone 11-4-8.

Regarding `O=CCBr` [BAL, bromoacetaldehyde], in data set [1], the “CTI (±SE), cytotoxicity index” value is 64.6 ± 3.5 M⁻¹. In addition, the “GTI (±SE), genotoxicity index” value in data set [2] is 2.68 ± 0.11 M⁻¹.
On to `O=CC(Cl)(Cl)Cl` [TCAL, trichloroacetaldehyde], for which, in data set [1], the “CTI (±SE), cytotoxicity index” value is 0.94 ± 0.03 M⁻¹. Also, the “genotoxicity (result in words)” value in data set [2] (SCGE assay) is listed as “not genotoxic”.
As to `O=CC(Cl)Cl` [DCAL, dichloroacetaldehyde], the “CTI (±SE), cytotoxicity index” value in data set [1] was 35.7 ± 0.8 M⁻¹. The “GTI (±SE), genotoxicity index” value in data set [2] is 1.26 ± 0.03 M⁻¹.
For `O=CC(Cl)(Br)Br` [DBCAL, dibromochloroacetaldehyde], in that order: 200.2 ± 1.4 M⁻¹ and 6.99 ± 0.28 M⁻¹.
For `O=CC(Br)Br` [DBAL, dibromoacetaldehyde], in that order: 207.5 ± 2.1 M⁻¹ and 9.11 ± 0.60 M⁻¹.
Turning to `O=CC(Cl)Br` (stereo not shown) [BCAL, bromochloroacetaldehyde], the “CTI (±SE), cytotoxicity index” value in data set [1] is 207.4 ± 11.0 M⁻¹. Further, the “GTI (±SE), genotoxicity index” value in data set [2] was 1.61 ± 0.21 M⁻¹.
What is called CC50 is the concentration that lowers cell viability or growth by half. A high value points to better tolerance by the cells. For `O=CC(Br)(Br)Br` [TBAL, tribromoacetaldehyde], the “CTI (±SE), cytotoxicity index” value in data set [1] is 279.8 ± 4.8 M⁻¹. The CC50 at 72 h in data set [3] turned out to be 3.58 µM. In data set [2], the “GTI (±SE), genotoxicity index” value was 3.00 ± 0.03 M⁻¹.
Take `O=CCI` [IAL, iodoacetaldehyde]: the “CTI (±SE), cytotoxicity index” value in data set [1] was 170.4 ± 7.3 M⁻¹. Moreover, the “GTI (±SE), genotoxicity index” value in data set [2] is 0.96 ± 0.03 M⁻¹.
`O=CC(Cl)(Cl)Br` [BDCAL, bromodichloroacetaldehyde]: in data set [1], the “CTI (±SE), cytotoxicity index” value is 51.1 ± 4.3 M⁻¹. The “GTI (±SE), genotoxicity index” value in data set [2] was 2.24 ± 0.05 M⁻¹.
